Active and inactive are the calls of the source. No cut-off for these calls is given here.
Columns and labels:
Rattus norvegicus [1] = test: Neurotoxicity in rat assessed as neurological deficit at 30 mg/kg, po after 0.5 hrs […]; format: toxicity, organism-based; design: dose 30 mg/kg, route oral; conditions: in vivo
Method in brief: (§1)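 Rats given the compound, suspended in 0.5% methylcellulose, by the stated route and dose. Neurological deficit was recorded at the listed times as ataxia and loss of placing response and muscle tone. Reported as number of rats showing toxicity/number tested.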

Rattus norvegicus [2] = test: Neurotoxicity in rat assessed as neurological deficit at 30 mg/kg, po after 1 hr […]; format: toxicity, organism-based; design: dose 30 mg/kg, route oral; conditions: in vivo; method in brief: as §1
Mus musculus [3] = test: Neurotoxicity in mouse assessed as inability to maintain equilibrium on rotarod at 300 mg/kg, ip after 4 hrs by rotarod test; format: toxicity, organism-based; design: dose 300 mg/kg, route intraperitoneal; conditions: in vivo
Method in brief: (§2)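 Drug given ip to mice as a suspension in 0.5% methylcellulose. At the stated time after dosing, each mouse was placed on a 1 inch knurled rod turning at 6 rpm. Neurotoxicity = inability to stay balanced at least 1 min in each of three trials. Scored as animals toxic/animals tested in small groups.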

Mus musculus [4] = test: Neurotoxicity in mouse assessed as inability to maintain equilibrium on rotarod at 100 mg/kg, ip after 0.5 hrs by rotarod test; format: toxicity, organism-based; design: dose 100 mg/kg, route intraperitoneal; conditions: in vivo; method in brief: as §2
Mus musculus [5] = test: Anticonvulsant activity in mouse assessed as protection against maximal electric shock-induced seizures at 100 mg/kg, ip after 4 hrs; format: functional, organism-based; design: dose 100 mg/kg
Method in brief: (§3)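 Phase I maximal electroshock screen in mice. Compound given ip as a suspension in 0.5% methylcellulose at 30, 100 or 300 mg/kg, tested at 30 min and 4 h. Small groups (1–8); result is number protected/number tested.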

Mus musculus [6] = test: Neurotoxicity in mouse assessed as inability to maintain equilibrium on rotarod at 100 mg/kg, ip after 4 hrs by rotarod test; format: toxicity, organism-based; design: dose 100 mg/kg, route intraperitoneal; conditions: in vivo; method in brief: as §2
Rattus norvegicus [7] = test: Neurotoxicity in rat assessed as neurological deficit at 30 mg/kg, po after 0.25 hrs […]; format: toxicity, organism-based; design: dose 30 mg/kg, route oral; conditions: in vivo; method in brief: as §1
Mus musculus [8] = test: Anticonvulsant activity against subcutaneous pentylenetetrazole-induced seizures in mouse at 30 mg/kg, ip after 0.5 hrs; format: functional, organism-based; design: dose 30 mg/kg
Method in brief: (§4)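 Phase I screen in mice. Compound given ip as a suspension in 0.5% methylcellulose, read at 30 min and 4 h. Pentylenetetrazole 85 mg/kg in 0.9% NaCl was injected sc into the posterior midline and animals watched ≥30 min. Protection meant no clonic spasm lasting ≥5 s. Groups of 1–8 animals; result is protected/tested.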

Mus musculus [9] = test: Anticonvulsant activity in mouse assessed as protection against maximal electric shock-induced seizures at 30 mg/kg, ip after 0.5 hrs; format: functional, organism-based; design: dose 30 mg/kg; method in brief: as §3
Mus musculus [10] = test: Anticonvulsant activity in mouse assessed as protection against maximal electric shock-induced seizures at 90 mg/kg, ip after 4 hrs; format: functional, organism-based; design: dose 90 mg/kg
Method in brief: (§5)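 Time-to-peak-effect assay: MES protection read at 0.25–4 h after dosing. Mice ip (60–130 mg/kg), rats po (15 or 30 mg/kg) or ip (30 mg/kg). Groups of 4–8; result is protected/tested.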

Mus musculus [11] = test: Neurotoxicity in mouse assessed as inability to maintain equilibrium on rotarod at 30 mg/kg, ip after 0.5 hrs by rotarod test; format: toxicity, organism-based; design: dose 30 mg/kg, route intraperitoneal; conditions: in vivo; method in brief: as §2
Mus musculus [12] = test: Anticonvulsant activity in mouse assessed as protection against maximal electric shock-induced seizures at 60 mg/kg, ip after 0.25 hrs; format: functional, organism-based; design: dose 60 mg/kg; method in brief: as §5
Mus musculus [13] = test: Neurotoxicity in mouse assessed as inability to maintain equilibrium on rotarod at 300 mg/kg, ip after 0.5 hrs by rotarod test; format: toxicity, organism-based; design: dose 300 mg/kg, route intraperitoneal; conditions: in vivo; method in brief: as §2
Mus musculus [14] = test: Anticonvulsant activity in mouse assessed as protection against maximal electric shock-induced seizures at 70 mg/kg, ip after 1 hr; format: functional, organism-based; design: dose 70 mg/kg; method in brief: as §5
Mus musculus [15] = test: Anticonvulsant activity in mouse assessed as protection against maximal electric shock-induced seizures at 30 mg/kg, ip after 4 hrs; format: functional, organism-based; design: dose 30 mg/kg; method in brief: as §3
Mus musculus [16] = test: Anticonvulsant activity against subcutaneous pentylenetetrazole-induced seizures in mouse at 300 mg/kg, ip after 4 hrs; format: functional, organism-based; design: dose 300 mg/kg; method in brief: as §4
Mus musculus [17] = test: Anticonvulsant activity against subcutaneous pentylenetetrazole-induced seizures in mouse at 300 mg/kg, ip after 0.5 hrs; format: functional, organism-based; design: dose 300 mg/kg; method in brief: as §4
Mus musculus [18] = test: Neurotoxicity in mouse assessed as inability to maintain equilibrium on rotarod at 90 mg/kg, ip after 24 hrs using rotarod test; format: toxicity, organism-based; design: dose 90 mg/kg, route intraperitoneal; conditions: in vivo; method in brief: as §2
Mus musculus [19] = test: Anticonvulsant activity in ip dosed mouse assessed as protection against maximal electric shock-induced seizures; format: functional; conditions: Mus musculus, ip; read-out: ED50
Mus musculus [20] = test: Anticonvulsant activity in mouse assessed as protection against maximal electric shock-induced seizures at 90 mg/kg, ip after 1 hr; format: functional, organism-based; design: dose 90 mg/kg; method in brief: as §5
Mus musculus [21] = test: Anticonvulsant activity in mouse assessed as protection against maximal electric shock-induced seizures at 90 mg/kg, ip after 0.25 hrs; format: functional, organism-based; design: dose 90 mg/kg; method in brief: as §5
Mus musculus [22] = test: Anticonvulsant activity against subcutaneous pentylenetetrazole-induced seizures in mouse at 30 mg/kg, ip after 4 hrs; format: functional, organism-based; design: dose 30 mg/kg; method in brief: as §4
Mus musculus [23] = test: Neurotoxicity in mouse assessed as inability to maintain equilibrium on rotarod at 30 mg/kg, ip after 4 hrs by rotarod test; format: toxicity, organism-based; design: dose 30 mg/kg, route intraperitoneal; conditions: in vivo; method in brief: as §2
Mus musculus [24] = test: Anticonvulsant activity in mouse assessed as protection against maximal electric shock-induced seizures at 90 mg/kg, ip after 0.5 hrs; format: functional, organism-based; design: dose 90 mg/kg; method in brief: as §5
Mus musculus [25] = test: Anticonvulsant activity against subcutaneous pentylenetetrazole-induced seizures in mouse at 100 mg/kg, ip after 4 hrs; format: functional, organism-based; design: dose 100 mg/kg; method in brief: as §4
Rattus norvegicus [26] = test: Neurotoxicity in rat assessed as neurological deficit at 30 mg/kg, po after 4 hrs by rotarod test; format: toxicity, organism-based; design: dose 30 mg/kg, route oral; conditions: in vivo; method in brief: as §1
Mus musculus [27] = test: Anticonvulsant activity in mouse assessed as protection against maximal electric shock-induced seizures at 70 mg/kg, ip after 2 hrs; format: functional, organism-based; design: dose 70 mg/kg; method in brief: as §5
Mus musculus [28] = test: Anticonvulsant activity in mouse assessed as protection against maximal electric shock-induced seizures at 300 mg/kg, ip after 4 hrs; format: functional, organism-based; design: dose 300 mg/kg; method in brief: as §3
Mus musculus [29] = test: Anticonvulsant activity in mouse assessed as protection against maximal electric shock-induced seizures at 70 mg/kg, ip after 0.5 hrs; format: functional, organism-based; design: dose 70 mg/kg; method in brief: as §5
Rattus norvegicus [30] = test: Neurotoxicity in rat assessed as neurological deficit at 30 mg/kg, po after 2 hrs […]; format: toxicity, organism-based; design: dose 30 mg/kg, route oral; conditions: in vivo; method in brief: as §1
Mus musculus [31] = test: Anticonvulsant activity in ip dosed mouse assessed as time to show peak effect of protection against maximal electric shock-induced seizures; format: functional; method in brief: as §5
Mus musculus [32] = species: Mus musculus; test: Protective index, ratio of TD50 for neurotoxicity in mouse to ED50 for inhibition of maximal electroshock-induced seizures in mouse; format: functional
[33] = Neurotoxicity in ip dosed mouse assessed as inability to maintain equilibrium on rotarod by rotarod test; format: toxicity, organism-based; conditions: in vivo
Method in brief: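 Mice dosed ip with a suspension in 0.5% methylcellulose, then placed on a 1 inch knurled plastic rod rotating at 6 rpm. Toxicity = failure to keep equilibrium for at least 1 min in each of three trials.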

Mus musculus [34] = test: Anticonvulsant activity in mouse assessed as protection against maximal electric shock-induced seizures at 300 mg/kg, ip after 0.5 hrs; format: functional, organism-based; design: dose 300 mg/kg; method in brief: as §3

Q: Which results are given for `Cc1cccc(C)c1OCC(=O)N[C@H]1CCCC[C@@H]1O.O=C(O)C(O)C(O)C(=O)O`?
A: Activity (Rattus norvegicus [1]): Non-toxic; Activity (Rattus norvegicus [2]): Non-toxic; Activity (Mus musculus [3]): Non-toxic; Activity (Mus musculus [4]): Non-toxic; Activity (Mus musculus [5]): inactive; Activity (Mus musculus [6]): Non-toxic; Activity (Rattus norvegicus [7]): Non-toxic; Activity (Mus musculus [8]): inactive; Activity (Mus musculus [9]): inactive; Activity (Mus musculus [10]): inactive; Activity (Mus musculus [11]): Non-toxic; Activity (Mus musculus [12]): Active; Activity (Mus musculus [13]): Non-toxic; Activity (Mus musculus [14]): inactive; Activity (Mus musculus [15]): inactive; Activity (Mus musculus [16]): inactive; Activity (Mus musculus [17]): inactive; Activity (Mus musculus [18]): Non-toxic; ED50 (Mus musculus [19]): 35.5 mg/kg; Activity (Mus musculus [20]): inactive; Activity (Mus musculus [21]): Active; Activity (Mus musculus [22]): inactive; Activity (Mus musculus [23]): Non-toxic; Activity (Mus musculus [24]): Active; Activity (Mus musculus [25]): inactive; Activity (Rattus norvegicus [26]): Non-toxic; Activity (Mus musculus [27]): inactive; Activity (Mus musculus [28]): inactive; Activity (Mus musculus [29]): inactive; Activity (Rattus norvegicus [30]): Non-toxic; Time (Mus musculus [31]): 0.25 h; Ratio TD50/ED50 (Mus musculus [32]): 1.937; TD50 [33]: 68.7 mg/kg; Activity (Mus musculus [34]): Active
